Results of several laboratories.
Each line is one published result; the experiments were not run side by side. pIC50, pKi: −log10 of the molar value.
Target: Kappa-type opioid receptor (OPRK1, Homo sapiens, UniProt P41145)

Structure (SMILES) | observed | method | setting | quantity | value
Cc1cc(O)cc(C)c1C[C@H](N)C(=O)N1CCc2ccc(Cc3cccc([N+](=O)[O-])c3)cc2C1 | ligand displacement | radioligand | cell membranes | pKi | 8.60
Cc1cc(O)cc(C)c1C[C@H](N)C(=O)N[C@H](C)C(=O)NCC(=O)N[C@@H](Cc1ccc(Cl)cc1)C(=O)N(C)CCC[C@@]1(c2ccc(F)cc2)OCc2cc(C#N)ccc21 | cell-free assay | – | – | pKi | 7.43
COC(=O)C(c1ccccc1)C1CCCCN1 (stereo not shown) | ligand displacement | radioligand | – | pIC50 | 5.16
Cc1ccccc1Cc1ccc2c(c1)CN(C(=O)[C@@H](N)Cc1c(C)cc(O)cc1C)CC2 | ligand displacement | radioligand | cell membranes | pKi | 8.92
C[C@H]1[C@H]2Cc3ccc(O)cc3[C@]1(C)CCN2CC1CC1 | cell-free assay | – | – | pKi | 9.02
COc1ncccc1-c1cnn2ccc(N3CCN(C(=O)OC(C)C)CC3)nc12 | cell-free assay | – | – | pIC50 | < 4.52
CCCO[C@@]12Cc3cc(-c4ccccc4)cnc3[C@@H]3Oc4c(O)ccc5c4[C@@]31CCN(CC1CC1)[C@@H]2C5 | cell-free assay | – | – | pKi | 6.60
CC(CCc1ccc(O)cc1)NCCc1ccc(O)c(O)c1 (stereo not shown) | ligand displacement | radioligand | – | pIC50 | 5.28
Cc1cc(O)cc(C)c1C[C@H](N)C(=O)N1Cc2ccccc2CC1C(=O)NCC(=O)NC(Cc1ccc(Cl)cc1)C(=O)N(C)CCC[C@@]1(c2ccc(F)cc2)OCc2cc(C#N)ccc21 (stereo in doubt) | cell-free assay | – | – | pKi | 7.04
COc1ccc(C(=O)Nc2ccccc2CCC2CCCCN2C)cc1 (stereo not shown) | ligand displacement | radioligand | – | pIC50 | 5.44
CN[C@]1(c2ccccc2Cl)CCCCC1=O | ligand displacement | radioligand | – | pIC50 | 4.89
Cc1cc(O)cc(C)c1C[C@H](N)C(=O)N1CCc2ccc(Cc3ccc(N)cc3)cc2C1 | ligand displacement | radioligand | cell membranes | pKi | 7.04
COC(=O)/C=C/C(=O)N[C@@H]1CC[C@@]2(O)[C@H]3Cc4ccc(O)c5c4[C@@]2(CCN3CC2CC2)[C@H]1O5 | ligand displacement | radioligand | cell membranes | pIC50 | 8.11
